From paper PMC3016090 (ChemMedChem, 2009)
Like-named read-outs stand apart in the source and are kept apart here. Marks after values point to notes of the source that are not given here.

How the values were obtained:
FAAH [1] = biological target: T1, FAAH (Rattus norvegicus, UniProt P97612); assay: FAAH activity in vitro, rat brain membranes, [3H]-anandamide hydrolysis; assay type: biochemical
T1 sequence (P97612 1-579): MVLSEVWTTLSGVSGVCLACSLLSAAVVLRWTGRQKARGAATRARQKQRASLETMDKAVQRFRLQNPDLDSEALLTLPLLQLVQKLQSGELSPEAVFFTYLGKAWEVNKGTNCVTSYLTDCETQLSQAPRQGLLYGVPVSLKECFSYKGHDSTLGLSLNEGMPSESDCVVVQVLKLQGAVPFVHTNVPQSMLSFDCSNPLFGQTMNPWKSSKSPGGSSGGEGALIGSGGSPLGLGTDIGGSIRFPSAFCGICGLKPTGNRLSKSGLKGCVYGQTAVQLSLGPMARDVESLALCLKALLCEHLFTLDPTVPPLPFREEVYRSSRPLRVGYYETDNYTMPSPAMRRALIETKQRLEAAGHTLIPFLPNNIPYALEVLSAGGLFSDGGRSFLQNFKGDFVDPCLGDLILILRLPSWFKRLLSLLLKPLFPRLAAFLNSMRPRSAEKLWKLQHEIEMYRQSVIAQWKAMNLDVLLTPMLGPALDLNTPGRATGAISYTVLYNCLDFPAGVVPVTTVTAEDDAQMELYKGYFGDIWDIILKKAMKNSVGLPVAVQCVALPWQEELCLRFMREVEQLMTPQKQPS

[2] = Stability in phosphate buffered saline at pH 7.4; assay type: physicochemical; settings: PBS pH 7.4, 37 °C; for pH 7.4 (%), percent remaining after 24 h incubation: 1 μM compound
Method in brief: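 Test compound at 1 μM final (1% DMSO) in 10 mM PBS, pH 7.4, at 37 °C. Aliquots were taken at intervals and quantified by LC against calibration curves built in spiked PBS. Reported as percent remaining after 24 h.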

Stability in rat plasma = assay type: in vitro ADME; settings: for half-life at 1 μM: rat, pooled rat plasma diluted to 80% (vol/vol) with PBS, pH 7.4; for Rat Plasma t1/2: 80% rat plasma in PBS pH 7.4, 37 °C
Method in brief: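 Heparinized rat blood from cardiac puncture gave plasma (1,900 x g), pooled and diluted to 80% v/v with 100 mM PBS, pH 7.4. Test compound was added from a 100 μM DMSO stock and incubated at 37 °C with shaking. Timed samples were quenched in ice-cold acetonitrile, spun, and analysed by reversed-phase HPLC-UV against plasma calibration curves. Apparent t1/2 came from log-concentration-versus-time regression.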

FAAH [3] = biological target: T2, FAAH (Mus musculus, UniProt O08914); assay: Brain FAAH activity measured ex vivo after i.p. administration in mice; settings: for Percent FAAH activity remaining at 1 mg-kg^−1 / inhibition of brain FAAH activity in vivo / ID50: mice; for Percent FAAH activity remaining at 1 mg-kg^−1: 1 mg-kg^−1 i.p., brain FAAH ex vivo, printed in ID50 column; for inhibition of brain FAAH activity in vivo / ID50: i.p.; for inhibition of brain FAAH activity in vivo: doses up to 1 mg-kg^−1; for ID50: brain FAAH activity ex vivo; for ED50: mouse, ip, read-out: ID50
T2 sequence (O08914 1-579): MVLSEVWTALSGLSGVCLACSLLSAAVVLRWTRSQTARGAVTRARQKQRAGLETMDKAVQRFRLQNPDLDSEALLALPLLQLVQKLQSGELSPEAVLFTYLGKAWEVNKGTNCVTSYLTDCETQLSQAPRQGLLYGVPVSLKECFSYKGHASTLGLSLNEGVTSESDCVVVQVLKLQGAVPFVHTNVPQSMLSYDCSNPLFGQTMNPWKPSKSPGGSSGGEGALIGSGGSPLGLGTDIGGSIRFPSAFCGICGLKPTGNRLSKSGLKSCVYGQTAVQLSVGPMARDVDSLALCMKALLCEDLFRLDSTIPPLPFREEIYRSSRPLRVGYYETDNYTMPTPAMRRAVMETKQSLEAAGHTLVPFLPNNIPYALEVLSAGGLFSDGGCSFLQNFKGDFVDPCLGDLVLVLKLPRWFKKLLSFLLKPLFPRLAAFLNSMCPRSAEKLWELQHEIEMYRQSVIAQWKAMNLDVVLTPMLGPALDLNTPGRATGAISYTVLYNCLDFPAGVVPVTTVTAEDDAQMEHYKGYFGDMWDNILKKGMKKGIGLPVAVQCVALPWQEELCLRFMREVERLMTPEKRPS
Method in brief: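 Mice received a single i.p. injection. Brains were frozen in liquid N2, thawed, homogenized in 10 vol ice-cold 50 mM Tris pH 7.5 with 0.32 M sucrose, and spun at 1000 x g for 10 min at 4 °C. Homogenate (50 μg protein) was incubated for 30 min at 37 °C in 50 mM Tris pH 7.5 with 0.05% fatty acid-free BSA and 10 μM anandamide plus [3H]-anandamide. Reactions were stopped with chloroform/methanol (1:1), and aqueous-layer radioactivity was scintillation counted.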

[4] = Brain tissue and serum drug levels in mice by LC/MS; assay type: in vivo, mouse; settings: 1 mg-kg^−1 i.p.; for AUC in the brain: 2 h time-course, n = 3; for Cmax in brain tissue: single administration, n = 3 per timepoint
liver carboxylesterases = assay type: biochemical; settings: rat liver microsomes, 30, 100 and 300 nM
Method in brief: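 Commercial rat liver microsomes (2.5 μg) were preincubated with test compound for 30 min at room temperature. p-Nitrophenylacetate was then added (1 mM final). After 20 min, p-nitrophenol formation was read as absorbance at 405 nm.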

[5] = rat brain membranes, 10 μM anandamide, no pre-incubation

Structure (SMILES): O=C(NC1CCCCC1)Oc1ccc([N+](=O)[O-])c(-c2ccccc2)c1 [Compound 1i, Cyclohexylcarbamic acid 6-nitrobiphenyl-3-yl ester]
- IC50 (FAAH [1]): > 30000 nM
- pH 7.4, value expressed as t1/2 [2]: 1.7 ± 0.1 ^[c] min

Structure (SMILES): NC(=O)c1cccc(-c2cccc(OC(=O)NCCCCCCCCc3ccccc3)c2)c1 [Compound 1f, 8-Phenyloctylcarbamic acid 3′-carbamoylbiphenyl-3-yl ester]
- IC50 (FAAH [1]): 0.26 ± 0.02 nM
- pH 7.4 (%), percent remaining after 24 h incubation [2]: 42.8 ± 1.4%
- half-life at 1 μM (Stability in rat plasma): 4 ± 0.1 min
- Percent FAAH activity remaining at 1 mg-kg^−1 (FAAH [3]): 65%^b
- inhibition of brain FAAH activity in vivo (FAAH [3]): little or no
- drug levels in serum and brain after administration [4]: little or no increase in drug levels in serum and brain

Structure (SMILES): O=C(NCCCCc1ccccc1)Oc1cccc(-c2ccccc2)c1 [Compound 1b]
- IC50 (FAAH [1]; [5]): 9.4 ± 2.8 nM
- pH 7.4 (%), percent remaining after 24 h incubation [2]: 35.9 ± 2.7%
- Rat Plasma t1/2 (Stability in rat plasma): 6.6 ± 0.7 min
- plasma t1/2, fold shorter than URB524 (Stability in rat plasma; rat plasma, versus URB524): approximately 6 fold
- ID50 (FAAH [3]): 0.96 mg/kg

Structure (SMILES): NC(=O)c1cccc(-c2cccc(OC(=O)NC3CCCCC3)c2)c1 [Compound 1d]
- pH 7.4 (%), percent remaining after 24 h incubation [2]: 40.2 ± 0.6%
- half-life at 1 μM (Stability in rat plasma): 33 ± 0.5 min
- ED50 (FAAH [3]): 0.22 mg/kg
- AUC in the brain [4]: 6036 ± 899 arbitrary units
- Cmax in brain tissue [4]: 226 ± 29 pmol/g

Structure (SMILES): O=C(NCCCCCCCCc1ccccc1)Oc1cccc(-c2ccccc2)c1 [Compound 1c]
- IC50 (FAAH [1]; [5]): 5.4 ± 0.5 nM
- in vitro FAAH potency relative to parent URB524 (times more potent) (FAAH [1]; ratio of IC50 versus URB524): approximately 5 fold
- pH 7.4 (%), percent remaining after 24 h incubation [2]: 65.9 ± 3.1%
- Rat Plasma t1/2 (Stability in rat plasma): 7.0 ± 0.1 min
- Percent FAAH activity remaining at 1 mg-kg^−1 (FAAH [3]): 105% ^[b]
- inhibition of brain FAAH activity in vivo (FAAH [3]): completely inactive in vivo

Structure (SMILES): Nc1ccc(OC(=O)NC2CCCCC2)cc1-c1ccccc1 [Compound 1h, Cyclohexylcarbamic acid 6-aminobiphenyl-3-yl ester]
- IC50 (FAAH [1]): 27.2 ± 4.8 nM
- pH 7.4 (%), percent remaining after 24 h incubation [2]: 89.0 ± 0.5%
- ED50 (FAAH [3]): 0.18 mg/kg
- effect on liver carboxylesterase activities compared to URB597 (liver carboxylesterases): reduced effects on liver carboxylesterase activities

Structure (SMILES): O=C(NC1CCCCC1)Oc1cccc(-c2ccccc2)c1 [Compound 1a]
- IC50 (FAAH [1]; [5]): 25.6 ± 2 nM
- pH 7.4 (%), percent remaining after 24 h incubation [2]: 41.1 ± 1.1%
- Rat Plasma t1/2 (Stability in rat plasma): 42.7 ± 3.7 min
- ID50 (FAAH [3]): 0.81 mg/kg
- AUC in the brain [4]: 2589 ± 423 arbitrary units
- Cmax in brain tissue [4]: 74 ± 3 pmol/g
